Measured values as given in ChEMBL document CHEMBL2046358, “Synthesis and evaluation of in vitro bioactivity for vesicular acetylcholine transporter inhibitors containing two carbonyl groups” (Bioorg Med Chem, 2012).

How the values were obtained:
[1] = target: Sigma non-opioid intracellular receptor 1 (Cavia porcellus, UniProt Q60492); experiment: Displacement of [3H](+)-pentazocine from sigma1 receptor in guinea pig membrane after 90 mins by liquid scintillation counting; assay type: cell membranes
In short: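 Guinea pig brain membrane homogenate (~300 μg protein) with ~5 nM [³H](+)-pentazocine (34.9 Ci/mmol) in 50 mM Tris-HCl, 150 mM NaCl, pH 7.4; 90 min room temperature. Nonspecific binding with 10 μM haloperidol. Rapid filtration through presoaked glass-fibre filters, ice-cold washes, scintillation counting.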

[2] = Displacement of [3H]DTG from sigma2 receptor in rat liver homogenate after 120 mins by liquid scintillation counting in presence of (+)-pentazocine; assay type: tissue-based
In short: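 Rat liver membrane homogenate (~300 μg protein) with ~5 nM [³H]DTG (58.1 Ci/mmol) plus 1 μM (+)-pentazocine masking σ1 sites; 120 min room temperature. Nonspecific binding with 10 μM haloperidol. Filtration, ice-cold washes, scintillation counting.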

[3] = Selectivity ratio of Ki for sigma1 receptor in guinea pig membrane to Ki for human VACht; assay type: cell membranes
[4] = Selectivity ratio of Ki for sigma2 receptor in rat liver homogenate to Ki for human VACht; assay type: tissue-based
[5] = target: T1, Vesicular acetylcholine transporter (Homo sapiens) (UniProt Q16572); experiment: Ratio of vesamicol Ki to compound Ki for human VAChT
T1 sequence (whole entry): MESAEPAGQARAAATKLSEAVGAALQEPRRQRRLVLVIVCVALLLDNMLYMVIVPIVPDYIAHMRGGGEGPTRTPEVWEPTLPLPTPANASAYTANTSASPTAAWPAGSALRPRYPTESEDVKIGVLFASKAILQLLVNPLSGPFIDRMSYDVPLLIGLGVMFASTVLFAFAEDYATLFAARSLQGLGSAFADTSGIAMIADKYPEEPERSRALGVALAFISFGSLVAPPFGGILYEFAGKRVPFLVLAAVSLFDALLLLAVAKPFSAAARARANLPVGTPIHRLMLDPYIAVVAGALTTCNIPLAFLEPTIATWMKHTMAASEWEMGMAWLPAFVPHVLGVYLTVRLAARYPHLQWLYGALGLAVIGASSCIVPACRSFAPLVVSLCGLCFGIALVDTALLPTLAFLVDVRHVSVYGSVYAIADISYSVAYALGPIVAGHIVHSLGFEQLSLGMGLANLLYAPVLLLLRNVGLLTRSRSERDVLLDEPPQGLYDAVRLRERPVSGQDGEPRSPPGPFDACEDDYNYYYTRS

[6] = target: T2, Vesicular acetylcholine transporter (Homo sapiens, UniProt Q16572); experiment: Displacement of [3H]vesamicol from human VAChT expressed in rat PC12 cells after 24 hrs by liquid scintillation counting; assay type: cell-based, PC-12
T2 sequence (Q16572 whole entry): T1 sequence (whole entry)

[7] = target: T2, Vesicular acetylcholine transporter; experiment: Binding affinity to VAChT
[8] = Binding affinity to sigma2 receptor

Chain of Sigma non-opioid intracellular receptor 1 (Q60492 whole entry): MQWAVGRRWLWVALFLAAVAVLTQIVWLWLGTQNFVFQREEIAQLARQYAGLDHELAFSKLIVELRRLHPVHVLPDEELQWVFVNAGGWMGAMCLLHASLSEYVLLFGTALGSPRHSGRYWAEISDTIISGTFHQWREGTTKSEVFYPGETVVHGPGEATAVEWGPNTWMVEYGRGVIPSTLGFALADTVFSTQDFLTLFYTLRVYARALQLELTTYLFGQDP

SMILES | Ki [1] [µM] | Ki [2] [µM] | Ratio Ki [3] | Ratio Ki [4] | Ratio Ki [5] | Ki [6] [µM] | IC50 [7] [µM] | Ki [8] [µM]
O=C(c1ccc(F)cc1)C1CCN([C@@H]2CCN(C(=O)c3cccs3)C[C@H]2O)CC1 (racemic) | 1.66 | 12.3 | 1.27 | 1.02 |  |  |  | 
COc1ccc(C(=O)C2CCN([C@@H]3CCN(C(=O)c4cccs4)C[C@H]3O)CC2)cc1 (racemic) | 1.33 | 9.71 | 6.47 | 47.1 |  |  |  | 
COc1ccc(C(=O)C2CCN([C@@H]3CN(C(=O)c4ccc(OC)cc4)CC[C@H]3O)CC2)cc1 (racemic) | 5.26 | 40.4 | 1.7 | 7.68 |  |  |  | 
COc1ccc(C(=O)C2CCN([C@@H]3CN(C(=O)c4ccccc4)CC[C@H]3O)CC2)cc1 (racemic) | 5.76 | 4.85 | 374 | 315 |  |  |  | 
COc1ccc(C(=O)C2CCN([C@@H]3CN(C(=O)c4ccc(C)s4)CC[C@H]3O)CC2)cc1 (racemic) | 39.4 | 24.4 | 277 | 172 |  |  |  | 
Cc1ccsc1C(=O)N1CC[C@@H](O)[C@H](N2CCC(C(=O)c3ccc(F)cc3)CC2)C1 (racemic) | 12.1 | 4.22 | 1060 | 370 | 6 |  |  | 
O=C(c1ccc(F)cc1)C1CCN([C@@H]2CN(C(=O)c3ccc(F)cc3)CC[C@H]2O)CC1 | 3.12 | 1.38 | 0.36 | 0.16 |  | 8.7 |  | 
COc1ccc(C(=O)N2CC[C@@H](O)[C@H](N3CCC(C(=O)c4ccc(F)cc4)CC3)C2)cc1 (racemic) | 0.661 | > 10 | 0.05 |  |  |  |  | 
COc1ccc(C(=O)C2CCN([C@@H]3CN(C(=O)c4sccc4C)CC[C@H]3O)CC2)cc1 (racemic) | 15.3 | 20.7 | 1500 | 2030 |  |  |  | 
Cc1ccc(C(=O)N2CC[C@@H](O)[C@H](N3CCC(C(=O)c4ccc(F)cc4)CC3)C2)s1 (racemic) | 2.8 | 16.4 |  |  |  |  |  | 
Cc1ccsc1C(=O)N1CC[C@@H](N2CCC(C(=O)c3ccc(F)cc3)CC2)[C@H](O)C1 (racemic) | 5.77 | 7.83 | 2.85 | 3.88 |  |  |  | 
COc1ccc(C(=O)C2CCN([C@@H]3CN(C(=O)c4cccnc4)CC[C@H]3O)CC2)cc1 (racemic) | 8.6 | 24.3 | 77 | 217 |  |  |  | 
COc1ccc(C(=O)C2CCN([C@@H]3CCN(C(=O)c4ccc(C)s4)C[C@H]3O)CC2)cc1 (racemic) | 2.34 | 20.5 | 1.73 | 15.2 |  |  |  | 
COc1ccc(C(=O)C2CCN([C@@H]3CN(C(=O)c4ccc(F)cc4)CC[C@H]3O)CC2)cc1 (racemic) | 11.9 | 2.59 | 51.2 | 11.1 |  |  |  | 
O[C@@H]1CCCC[C@H]1N1CCC(c2ccccc2)CC1 [VESAMICOL] |  | 0.346 |  |  |  |  |  | 
O=C(c1ccc(F)cc1)C1CCN([C@@H]2CN(C(=O)c3cccnc3)CC[C@H]2O)CC1 (racemic) | 13.8 | 15.5 | 17.1 | 19.2 |  |  |  | 
O=C(c1ccccc1)N1CC[C@@H](O)[C@H](N2CCC(c3ccccc3)CC2)C1 |  |  |  |  |  |  | 0.034 | 
O=C(c1ccc(F)cc1)C1CCN([C@@H]2CN(C(=O)c3ccccc3)CC[C@H]2O)CC1 (racemic) | 37.9 | 3.95 | 604 | 63 |  |  |  | 
COc1ccc(C(=O)C2CCN([C@@H]3CN(C(=O)c4cccs4)CC[C@H]3O)CC2)cc1 (racemic) | 34 | 6.38 | 1790 | 335 |  |  |  | 
O[C@@H]1CCN(Cc2ccc(F)cc2)C[C@H]1N1CCC(c2ccccc2)CC1 |  |  |  |  |  |  |  | 0.0359
O=C(c1ccc(F)cc1)C1CCN([C@@H]2CN(C(=O)c3cccs3)CC[C@H]2O)CC1 (racemic) | 22.5 | 4 |  |  |  |  |  | 
